# Rows were chosen to be rich in hits. Some 4.6% of all compounds tested hit in one or more screens of this group.
# OX1R antag-1 = OX1R (human) antagonism. OX1R-expressing cells, FRET antagonist read-out. O43613. actives 1.8% (n = 330,000). inhibition, % at 6.6 µM. AID 485270; in the data active = inhibition mostly above about 38%, no sharp cut-off; inactive = mostly below about 40%;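 also: 0% = agonist challenge alone and 100% = reference antagonist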
# OX1R antag-2 = human HCRTR1 antagonism; inhibition, % at 5 µM; CHO/OX1R cells, Fluo-8 calcium fluorescence, orexin A; actives 0.43% (n = 330,000); O43613;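 active = inhibition above its plate's threshold, mean inhibition of all tested compounds on the plate plus 3 SD, cut at about 37% in these data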;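 also: 0% = orexin A challenge wells and 100% = SB-334867-A antagonist wells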
# TAAR1 antag = human TAAR1 antagonism | actives 1.5% (n = 360,000) | CHO RD-HGA16 TAAR1, Fluo-8 calcium fluorescence, antagonist | Q96RJ0 | inhibition, % at 3 µM;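 active = inhibition above a per-plate cutoff, the mean inhibition of test compounds on that plate plus 3 SD, cut at about 49% in these data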;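 also: 0% = DMSO plus EC80 beta-PEA response and 100% = DMSO alone without agonist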
# Target sequence (Q96RJ0 whole entry, looked up): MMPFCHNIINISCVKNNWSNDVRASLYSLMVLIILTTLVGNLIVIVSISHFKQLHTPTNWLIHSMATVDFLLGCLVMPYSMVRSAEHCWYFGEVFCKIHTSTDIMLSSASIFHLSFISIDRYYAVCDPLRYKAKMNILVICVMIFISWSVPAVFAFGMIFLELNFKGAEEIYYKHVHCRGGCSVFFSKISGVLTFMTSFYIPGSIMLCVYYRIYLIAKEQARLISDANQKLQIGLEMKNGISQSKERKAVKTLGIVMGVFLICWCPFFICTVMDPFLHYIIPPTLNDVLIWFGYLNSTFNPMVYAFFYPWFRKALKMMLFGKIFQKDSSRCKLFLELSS
#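 Assay system: RD-HGA16 CHO cells with stable hTAAR1 and Gα16 / Reagent: EC80 β-phenethylamine stimulus / Doses: 3 µM, single point / Timing: dye loading 75 min at 37 °C, then 30 min room temperature / Measured by: Fluo-8 intracellular calcium dye fluorescence, real-time kinetic reads / Controls: vehicle wells and EC80 agonist wells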
# CHO parental Ca = counter-screen for OX1R antagonists: effect in parental CHO cells; actives 0.63% (n = 330,000); parental CHO-K1, ATP-induced calcium, Fluo-8 fluorescence; inhibition, % at 5.6 µM; AID 463079;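 active = inhibition above that plate's mean sample inhibition plus 3 SD, cut at about 26% in these data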;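 also: 0% = ATP-challenged DMSO wells and 100% = DMSO wells without ATP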
#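 Test system: parental CHO cells; detection: calcium-sensitive Fluo-8 fluorescence; evaluation: percent inhibition of calcium signal; also added: ATP as calcium-mobilizing challenge; repeats: one well per compound; control set: ATP-challenged DMSO wells low, unchallenged DMSO wells high; compound: single nominal dose of 5.6 µM per compound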
# GPR7 antagonist = blocks human GPR7 receptor signaling. P48145. GPR7-expressing cells, fluorescence antagonist assay. inhibition, % at 4.4 µM. actives 1.1% (n = 290,000); in the data active = inhibition above about 16%, passing the limit was not always enough;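 also: cells stimulated with the agonist NPW; 0% = agonist with vehicle and 100% = vehicle without agonist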
# Target sequence (P48145 whole entry, looked up): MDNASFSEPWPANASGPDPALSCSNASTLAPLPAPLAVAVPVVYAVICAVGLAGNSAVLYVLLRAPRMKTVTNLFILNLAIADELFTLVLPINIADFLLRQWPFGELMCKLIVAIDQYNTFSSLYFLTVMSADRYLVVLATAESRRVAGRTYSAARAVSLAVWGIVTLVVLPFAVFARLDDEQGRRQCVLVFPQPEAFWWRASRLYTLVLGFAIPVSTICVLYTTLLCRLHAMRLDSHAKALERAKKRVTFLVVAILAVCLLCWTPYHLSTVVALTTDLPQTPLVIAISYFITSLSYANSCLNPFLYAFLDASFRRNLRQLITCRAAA
# TAAR1 agonist = human TAAR1 agonism; CHO RD-HGA16 TAAR1, Fluo-8 calcium fluorescence; vehicle wells 0%, saturating PEA agonist 100%; activation, % at 3 µM; Q96RJ0; actives 0.99% (n = 360,000);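 active = activation above the mean activation of all test compounds in the run plus 3 SD, cut at about 38% in these data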
#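 Test system: RD-HGA16 (CHO) cells co-expressing Gα16 and hTAAR1 | Doses: Single dose, 3 µM | Schedule: 17-24 h seeding, 75 min 37 °C dye, 30 min RT | Evaluation: % activation from peak over basal fluorescence ratio, DMSO-to-PEA scaled | Technique: Kinetic Fluo-8 calcium fluorescence | Benchmarks: Low control DMSO, high control PEA (EC100)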
# An asterisk follows results filed as active; / = no result shown.
SMILES,OX1R antag-1,OX1R antag-2,TAAR1 antag,CHO parental Ca,GPR7 antagonist,TAAR1 agonist
CC(C)[C@H](CO)N(Cc1cccc(F)c1)c1nc(Nc2cccc(Cl)c2)c2ncn(C(C)C)c2n1,3,33,73*,37*,/,53*
CCOc1ccc2cc(S(=O)(=O)n3ccnc3C)ccc2c1,15,-3,0,16,0,2
CC(C)(C)c1ccc(OCCn2nc(C(=O)O)c3ccccc3c2=O)cc1,21,46*,49*,29*,-23,6
C=CCn1c(SCC(=O)N2CCc3ccccc3C2)nc2sc(C)cc2c1=O,24,-39,18,-35,-9,9
Fc1ccccc1CNc1nc(NCC2CC2)nc2ccsc12,/,/,44,/,/,38*
COc1cc(C(=O)OCC(=O)Nc2nnc(-c3ccccc3)o2)cc(OC)c1OC,33,-10,-31,7,/,4
O=C(Nc1ccc(NC(=O)c2cccc([N+](=O)[O-])c2)cc1)c1cccc([N+](=O)[O-])c1,0,-30,20,-8,-10,6
COc1ccccc1N1CCN(C(=O)c2cccc(S(=O)(=O)Nc3ccccc3F)c2)CC1,1,7,54*,-13,/,18
O=C1C=C(c2ccc3c(c2)OCO3)C[C@@H](c2ccc(F)cc2)C1,7,-3,-9,-3,/,9
CN(c1ccccc1)S(=O)(=O)c1cccc(Cl)c1Cl,31,-19,-58,-8,-12,-3
CC(=O)OC1CCC2(C)C(COc3ccc4ccc(=O)oc4c3)C(C)(O)CCC2C1(C)C (centres undefined),28,-13,56*,-13,11,16
COc1ccc(CCNc2nc(C)nc3c2oc2ccccc23)cc1OC,54*,31,49*,58*,13,13
CCN(CC)c1ccc(CNc2ccc3c(c2)ncn3CC)cc1,-9,0,-6,46*,-19,6
O=C(Nc1cc(C(F)(F)F)ccc1N1CCCCC1)C1=COCCO1,/,/,-28,/,/,-1
CC(=O)Oc1ccc(/C=C2/Oc3ccccc3C2=O)cc1,6,35,-17,49*,-1,1
Cc1c(C(=O)NCCS(=O)(=O)N2CCN(c3ccccc3F)CC2)cccc1[N+](=O)[O-],-6,-10,-7,-1,6,11
Cc1ccc(CNC(=S)Nc2ccc(NS(=O)(=O)c3ccc(C)cc3)cc2)cc1,/,/,28,/,-25,7
CCN(CC)C(c1ccc(F)cc1)c1nnnn1C1CCCCC1 (centres undefined),19,-20,-3,-24,6,7
O=C(CCCCCN1C(=O)c2cccc3cccc(c23)C1=O)NCCCO,52*,-10,-7,5,3,4
C/C=C(/C)C(=O)O[C@@H]1c2c(ccc3ccc(=O)oc23)OC(C)(C)[C@@H]1OC(=O)/C(C)=C\C,19,-11,32,62*,-2,0
O=C(CN1CCN(S(=O)(=O)c2ccc(F)cc2)CC1)Nc1ccc(F)cc1F,17,-20,-14,-13,30,2
CN1C(=O)/C(=C/c2cccc(Cl)c2)Sc2ccc(C(=O)NCc3cccnc3)cc21,42,-14,51*,-3,-1,10
O=C1NC(=S)N/C1=C\c1cccc([N+](=O)[O-])c1,29,11,-21,4,3,-2
CC(C)(C)c1cc(N)n2nc(C(C)(C)C)cc2n1,9,-11,-19,-19,3,5
O=C(NC1CCCC1)C(c1cccs1)N(CC1CCCO1)C(=O)Cc1cccs1 (centres undefined),22,-8,12,-20,18*,3
SMILES,OX1R antag-1,OX1R antag-2,TAAR1 antag,CHO parental Ca,GPR7 antagonist,TAAR1 agonist
Cc1ccc(S(=O)(=O)N2CCOCC2)cc1NC(=O)CSc1nnnn1C,8,-1,-9,-8,-9,2
c1ccc(CN(Cc2ccccc2)c2nn[nH]n2)cc1,12,-2,-13,-13,0,1
O=C(CNC(=O)c1cccs1)c1ccc([N+](=O)[O-])cc1,59*,0,-5,-8,-8,0
CCN(CC)c1ccc(C(=O)N/N=C/c2ccccc2OC(F)F)cc1,74*,14,27,-25,-2,-2
CC(C)OC(=O)C1OC1(C)c1ccccc1 (centres undefined),/,/,-15,/,/,0
N#Cc1ccc(NC(=S)NC(=O)CCc2ccc(S(=O)(=O)N3CCOCC3)cc2)cc1,3,-8,-24,16,-9,5
Cc1sc2ncnc(NCCc3ccc(S(N)(=O)=O)cc3)c2c1C,37,20,24,53*,19,6
COc1ccc([N+](=O)[O-])cc1NC(C)C,22,-5,-6,-5,-11,21
O=c1/c(=C\c2cccn2-c2ccccc2)sc2nc3ccccc3n12,/,/,7,/,-5,1
O=C(NCCC(=O)N1CCN(c2ccccn2)CC1)c1ccc([N+](=O)[O-])cc1,35*,-5,-21,-10,/,7
N#C/C(=C\c1c[nH]c2ccccc12)C(=O)NC1CCCC1,43,-8,9,-1,-7,-2
CC(c1ccccc1)N1C(=O)c2ccc(C(=O)Nc3ccccc3C(=O)O)cc2C1=O (centres undefined),70*,-13,-30,-2,-7,0
CCN1C(=O)/C(=C2/C=CC=CN2C)SC1=S,46*,4,-5,5,4,6
O=C(CN1C(=O)c2ccccc2C1=O)NC1CCCCCC1,20,-17,8,-9,-9,1
Cc1ccc(Nc2ccc([N+](=O)[O-])nc2[N+](=O)[O-])cc1,62*,2,-7,-8,4,1
O=C(CCC1CCCN(C(=O)c2ccc3cc[nH]c3c2)C1)NCc1ccc(F)c(F)c1 (centres undefined),6,-13,-4,-20,0,4
O=C1C2C3C=CC(C4CC34)C2C(=O)N1/N=C/c1ccc(-c2ccc(F)cc2[N+](=O)[O-])o1 (centres undefined),24,0,42,9,-9,16
O=C(O)C1Cc2ccccc2CN1C(=O)CSc1nnc2ccccn12 (centres undefined),14,-4,-3,3,1,0
O=C1NC(=O)C(Cc2cccc(Oc3ccccc3)c2)S1 (centres undefined),44*,-14,-22,-5,5,0
O=C1N[C@@H](Cc2ccccc2)C(=O)N2[C@H]1C[C@]1(Br)c3ccccc3N(S(=O)(=O)c3ccc(F)cc3)[C@H]21,47,-19,14,-24,/,5
CC(C)(C)OC(=O)NCCCC[C@H](NC(=O)c1nc[nH]c1C(=O)N1CCN(c2ccccc2)CC1)C(=O)OC(C)(C)C,-1,-34,33,-21,/,15
Nc1c(Cl)ncnc1N/N=C/c1ccc2ccccc2n1,75*,35,3,34,-5,4
CC(=O)N1/C(=C/c2ccc(N(C)C)cc2)C(=O)c2ccccc21,/,/,17,/,28*,11

# Screens from PubChem BioAssay.
